Calls of active or inactive are those of the source. The rule behind the calls is not given here.
Key:
[1] = molecular target: T1, 5-hydroxytryptamine receptor 6 (Homo sapiens, UniProt P50406); experiment: Displacement of [3H]-LSD from human 5-HT6 receptor expressed in HEK293 cells by microbeta liquid scintillation counting; format: cell-based
Method in brief: (§1)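 Ki values reported as the mean of two independent radioligand binding experiments.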

[2] = molecular target: T2, 5-hydroxytryptamine receptor 1A (Homo sapiens, UniProt P08908); experiment: Displacement of [3H]-8-OH-DPAT from human 5-HT1A receptor expressed in HEK293 cells by microbeta liquid scintillation counting; format: cell-based; method in brief: as §1
T2 sequence (P08908 whole entry): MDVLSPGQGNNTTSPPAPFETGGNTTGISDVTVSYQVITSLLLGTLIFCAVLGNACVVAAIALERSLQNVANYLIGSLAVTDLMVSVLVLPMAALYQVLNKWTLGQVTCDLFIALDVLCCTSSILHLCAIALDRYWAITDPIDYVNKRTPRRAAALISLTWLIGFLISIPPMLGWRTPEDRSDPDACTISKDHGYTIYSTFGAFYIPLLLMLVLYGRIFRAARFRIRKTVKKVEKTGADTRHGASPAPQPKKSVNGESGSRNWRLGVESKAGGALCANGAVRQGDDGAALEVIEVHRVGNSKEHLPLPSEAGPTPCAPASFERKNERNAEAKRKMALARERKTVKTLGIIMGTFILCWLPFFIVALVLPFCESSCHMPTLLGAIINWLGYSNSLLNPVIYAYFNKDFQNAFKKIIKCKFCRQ

[3] = molecular target: 5-hydroxytryptamine receptor 2A (Homo sapiens, UniProt P28223); experiment: Displacement of [3H]-Ketanserin from human 5-HT2A receptor expressed in HEK293 cells by microbeta liquid scintillation counting; format: cell-based; method in brief: as §1
[4] = molecular target: 5-hydroxytryptamine receptor 7 (Homo sapiens, UniProt P34969); experiment: Displacement of [3H]-5-CT from human 5-HT7B receptor expressed in HEK293 cells by microbeta liquid scintillation counting; format: cell-based; method in brief: as §1
[5] = molecular target: D(2) dopamine receptor (Homo sapiens, UniProt P14416); experiment: Displacement of [3H]-Raclopride from human D2L receptor expressed in HEK293 cells by microbeta liquid scintillation counting; format: cell-based; method in brief: as §1
[6] = organism: Homo sapiens; experiment: Selectivity ratio of Ki for human 5-HT1A receptor expressed in HEK293 cells to Ki for human 5-HT6 receptor expressed in HEK293 cells; format: cell-based
[7] = organism: Homo sapiens; experiment: Selectivity ratio of Ki for human 5-HT2A receptor expressed in HEK293 cells to Ki for human 5-HT6 receptor expressed in HEK293 cells; format: cell-based
[8] = organism: Homo sapiens; experiment: Selectivity ratio of Ki for human 5-HT7B receptor expressed in HEK293 cells to Ki for human 5-HT6 receptor expressed in HEK293 cells; format: cell-based
[9] = organism: Homo sapiens; experiment: Selectivity ratio of Ki for human D2L receptor expressed in HEK293 cells to Ki for human 5-HT6 receptor expressed in HEK293 cells; format: cell-based
[10] = molecular target: T1, 5-hydroxytryptamine receptor 6; experiment: Inhibition of 5-HT6 receptor (unknown origin)
[11] = tested on: Rattus norvegicus; experiment: Cognitive enhancing effect in Sprague-Dawley rat assessed as reversal of PCP induced memory deficit at 0.3 to 1 mg/kg, ip administered 1 hour and 15 mins before familiarization phase by novel object recognition test; format: functional, organism-based
Method in brief: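 Novel object recognition in rats with PCP-induced memory deficit; compounds given i.p.; groups compared with vehicle and with PCP; N = 7–12 animals per group; mean ± SEM.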

[12] = tested on: Rattus norvegicus; experiment: Antidepressant activity in Sprague-Dawley rat assessed as increase in climbing time at 3 mg/kg, ip adminstered 60 mins prior to testing measured for 5 mins by forced swimming test; format: functional, organism-based
Method in brief: (§2)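 Modified forced swim test in rats, compounds given i.p.; immobility and climbing times scored against a vehicle-treated group; N = 7–8 animals per group; mean ± SEM.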

[13] = Toxicity in Sprague-Dawley rat assessed as effect on locomotory activity at 0.3 to 3 mg/kg, ip measured for 5 mins by open field test; format: organism-based; details: in vivo
[14] = tested on: Rattus norvegicus; experiment: Antianxietic activity in ip dosed Wistar rat assessed as increase in number of licks accepted measured for 5 mins by Vogel conflict drinking test; format: functional; details: read-out: MED
[15] = tested on: Rattus norvegicus; experiment: Antianxietic activity in ip dosed Wistar rat assessed as increase in number of shocks accepted measured for 5 mins by Vogel conflict drinking test; format: functional; details: read-out: MED
[16] = molecular target: 5-hydroxytryptamine receptor 6 (Rattus norvegicus, UniProt P31388); experiment: Displacement of [3H]Lu AE60157 from rat brain 5-HT6 receptor
[17] = tested on: Rattus norvegicus; experiment: Antidepressant activity in Sprague-Dawley rat assessed as reduction in immobility time at 3 mg/kg, ip adminstered 60 mins prior to testing measured for 5 mins by forced swimming test; format: functional, organism-based; method in brief: as §2

Chain of 5-hydroxytryptamine receptor 2A (P28223 whole entry): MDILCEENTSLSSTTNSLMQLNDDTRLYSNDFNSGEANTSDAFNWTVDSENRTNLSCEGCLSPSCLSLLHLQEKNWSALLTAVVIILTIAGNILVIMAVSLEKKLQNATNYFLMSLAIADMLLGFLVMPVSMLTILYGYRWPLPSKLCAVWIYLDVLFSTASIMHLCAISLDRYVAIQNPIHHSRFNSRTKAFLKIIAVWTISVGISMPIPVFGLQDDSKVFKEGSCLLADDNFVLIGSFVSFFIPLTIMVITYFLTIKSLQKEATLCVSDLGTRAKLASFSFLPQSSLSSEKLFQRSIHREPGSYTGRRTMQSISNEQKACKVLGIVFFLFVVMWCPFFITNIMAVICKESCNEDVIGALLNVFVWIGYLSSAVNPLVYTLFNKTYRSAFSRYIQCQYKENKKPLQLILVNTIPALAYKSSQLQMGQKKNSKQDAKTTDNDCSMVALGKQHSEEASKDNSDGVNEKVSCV
Chain of D(2) dopamine receptor (P14416 whole entry): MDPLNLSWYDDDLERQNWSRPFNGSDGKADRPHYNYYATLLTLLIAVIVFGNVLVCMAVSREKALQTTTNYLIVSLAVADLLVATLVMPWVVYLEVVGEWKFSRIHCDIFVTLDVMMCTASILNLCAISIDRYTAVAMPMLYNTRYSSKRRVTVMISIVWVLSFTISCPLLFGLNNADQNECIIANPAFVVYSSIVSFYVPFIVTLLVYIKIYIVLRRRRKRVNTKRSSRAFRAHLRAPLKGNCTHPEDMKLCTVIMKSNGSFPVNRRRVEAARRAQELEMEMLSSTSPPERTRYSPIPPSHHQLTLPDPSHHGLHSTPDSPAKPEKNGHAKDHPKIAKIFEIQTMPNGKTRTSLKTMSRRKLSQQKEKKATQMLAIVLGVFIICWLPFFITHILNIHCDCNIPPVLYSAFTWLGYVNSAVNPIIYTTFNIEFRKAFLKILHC
T1 sequence (P50406 whole entry): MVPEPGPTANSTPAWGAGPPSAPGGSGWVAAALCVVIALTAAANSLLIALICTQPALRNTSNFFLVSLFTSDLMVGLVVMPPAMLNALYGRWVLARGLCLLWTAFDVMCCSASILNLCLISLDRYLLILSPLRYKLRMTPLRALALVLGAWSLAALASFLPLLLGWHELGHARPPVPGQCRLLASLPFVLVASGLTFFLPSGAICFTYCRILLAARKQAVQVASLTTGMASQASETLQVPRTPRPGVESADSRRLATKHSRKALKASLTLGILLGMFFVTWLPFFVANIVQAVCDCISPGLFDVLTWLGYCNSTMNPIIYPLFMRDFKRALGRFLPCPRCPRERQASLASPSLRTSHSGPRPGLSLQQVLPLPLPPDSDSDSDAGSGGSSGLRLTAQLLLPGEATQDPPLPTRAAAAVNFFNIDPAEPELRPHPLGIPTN
Chain of 5-hydroxytryptamine receptor 7 (P34969 whole entry): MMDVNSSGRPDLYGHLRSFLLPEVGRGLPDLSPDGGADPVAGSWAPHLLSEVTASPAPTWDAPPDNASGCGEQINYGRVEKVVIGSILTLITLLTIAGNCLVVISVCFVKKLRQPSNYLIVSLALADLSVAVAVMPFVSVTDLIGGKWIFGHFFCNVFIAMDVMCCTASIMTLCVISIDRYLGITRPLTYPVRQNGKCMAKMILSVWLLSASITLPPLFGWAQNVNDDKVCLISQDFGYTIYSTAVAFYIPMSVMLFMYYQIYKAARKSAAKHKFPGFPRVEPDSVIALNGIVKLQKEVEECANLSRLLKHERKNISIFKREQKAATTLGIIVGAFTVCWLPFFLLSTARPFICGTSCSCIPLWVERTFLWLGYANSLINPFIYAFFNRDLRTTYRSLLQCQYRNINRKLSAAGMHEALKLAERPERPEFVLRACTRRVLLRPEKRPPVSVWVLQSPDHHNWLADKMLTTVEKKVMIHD
Chain of 5-hydroxytryptamine receptor 6 (Rattus norvegicus, UniProt P31388) (P31388 whole entry): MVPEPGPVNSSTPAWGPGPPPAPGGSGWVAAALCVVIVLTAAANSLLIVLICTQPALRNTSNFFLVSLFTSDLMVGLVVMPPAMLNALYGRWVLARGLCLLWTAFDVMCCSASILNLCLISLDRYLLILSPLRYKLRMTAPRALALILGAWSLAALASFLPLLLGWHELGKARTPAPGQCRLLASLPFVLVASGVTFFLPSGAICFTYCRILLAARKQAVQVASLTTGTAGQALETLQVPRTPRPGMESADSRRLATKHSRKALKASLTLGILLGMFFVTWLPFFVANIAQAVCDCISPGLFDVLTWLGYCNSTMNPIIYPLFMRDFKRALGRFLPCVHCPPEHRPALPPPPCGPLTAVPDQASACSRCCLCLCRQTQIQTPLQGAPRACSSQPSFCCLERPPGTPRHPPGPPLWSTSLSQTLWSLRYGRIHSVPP

## O=S(=O)(c1cc2ccccc2cn1)n1cc(C2=CCNCC2)c2ccccc21
[1]
  Ki: 0.012 µM

## O=S(=O)(c1ccc2cccnc2c1)n1cc(C2=CCNCC2)c2ccc(Cl)cc21
[1]
  Ki: 0.022 µM

## COc1ccc2c(c1)c(C1CCNCC1)cn2S(=O)(=O)c1cncc2ccccc12
[1]
  Ki: 0.024 µM

## CCCN1CC=C(c2cn(S(=O)(=O)c3ccc4cccnc4c3)c3ccc(OC)cc23)CC1
[1]
  Ki: 0.247 µM

## COc1ccc2c(c1)c(C1=CCN(C)CC1)cn2S(=O)(=O)c1ccc2cccnc2c1
[1]
  Ki: 0.082 µM

## COc1ccc2c(c1)c(C1=CCNCC1)cn2S(=O)(=O)c1cc2ccccc2cn1
[1]
  Ki: 0.006 µM

## O=S(=O)(c1cc2ccccc2cn1)n1cc(C2=CCNCC2)c2ccc(Cl)cc21
[1]
  Ki: 0.102 µM

## O=S(=O)(c1cccc2ncccc12)n1cc(C2=CCNCC2)c2cc(Cl)ccc21
[1]
  Ki: 0.011 µM

## O=S(=O)(c1ccc2cccnc2c1)n1cc(C2=CCNCC2)c2ccccc21
[1]
  Ki: 0.007 µM

## O=S(=O)(c1ccc2ncccc2c1)n1cc(C2=CCNCC2)c2ccccc21
[1]
  Ki: 0.02 µM
[2]
  Ki: 1.87 µM
[3]
  Ki: 1.41 µM
[4]
  Ki: 6.66 µM
[5]
  Ki: 1.41 µM
[6]
  Ratio Ki: 70
[7]
  Ratio Ki: 70
[8]
  Ratio Ki: 70
[9]
  Ratio Ki: 70

## O=S(=O)(c1cnc2ccccc2c1)n1cc(C2=CCNCC2)c2ccc(Cl)cc21
[1]
  Ki: 0.037 µM

## O=S(=O)(c1ccc2cccnc2c1)n1cc(C2=CCNCC2)c2cc(Cl)ccc21
[1]
  Ki: 0.009 µM
[2]
  Ki: 2.47 µM
[3]
  Ki: 2.59 µM
[4]
  Ki: 7.32 µM
[5]
  Ki: 1.17 µM
[6]
  Ratio Ki: 70
[7]
  Ratio Ki: 70
[8]
  Ratio Ki: 70
[9]
  Ratio Ki: 70

## O=S(=O)(c1cnc2ccccc2c1)n1cc(C2=CCNCC2)c2cc(Cl)ccc21
[1]
  Ki: 0.011 µM

## O=S(=O)(c1cncc2ccccc12)n1cc(C2=CCNCC2)c2ccccc21
[1]
  Ki: 0.005 µM

## CSc1nn2c(C)cc(C)nc2c1S(=O)(=O)c1ccccc1
[10]
  Ki: 0.0021 µM

## COc1ccc2c(c1)c(C1=CCNCC1)cn2S(=O)(=O)c1ccc2ncccc2c1
[1]
  Ki: 0.014 µM

## COc1ccc2c(c1)c(C1=CCNCC1)cn2S(=O)(=O)c1cnc2ccccc2c1
[1]
  Ki: 0.008 µM

## O=S(=O)(c1cncc2ccccc12)n1cc(C2=CCNCC2)c2cc(Cl)ccc21
[1]
  Ki: 0.018 µM

## O=S(=O)(c1cnc2ccccc2c1)n1cc(C2=CCNCC2)c2ccccc21
[1]
  Ki: 0.013 µM

## Cc1c(C2=CCNCC2)c2ccccc2n1S(=O)(=O)c1cc2ccccc2cn1
[1]
  Ki: 0.02 µM

## O=S(=O)(c1ccc2ncccc2c1)n1cc(C2=CCNCC2)c2ccc(Cl)cc21
[1]
  Ki: 0.112 µM

## O=S(=O)(c1ccccc1)c1cnc2c(N3CCNCC3)cccc2c1 [INTEPIRDINE]
[11]
  Activity: Active
[12]
  Activity: Active
[13]
  Activity: Non-Toxic
[14]
  minimal effective dose: 3 mg/kg
[15]
  minimal effective dose: 3 mg/kg
[16]
  Ki: 0.000234 µM
[17]
  Activity: Active

## CCCCN1CC=C(c2cn(S(=O)(=O)c3ccc4cccnc4c3)c3ccc(OC)cc23)CC1
[1]
  Ki: 0.219 µM

## COc1ccc2c(c1)c(C1=CCNCC1)cn2S(=O)(=O)c1cccc2ncccc12
[1]
  Ki: 0.004 µM
[2]
  Ki: 2.94 µM
[3]
  Ki: 1.55 µM
[4]
  Ki: 2.35 µM
[5]
  Ki: 0.302 µM
[6]
  Ratio Ki: 70
[7]
  Ratio Ki: 70
[8]
  Ratio Ki: 70
[9]
  Ratio Ki: 70

## COc1ccc2c(c1)c(C1CCNCC1)cn2S(=O)(=O)c1ccc2cccnc2c1
[1]
  Ki: 0.03 µM

## Cc1c(C2=CCNCC2)c2ccccc2n1S(=O)(=O)c1ccc2cccnc2c1
[1]
  Ki: 0.018 µM
